Measured values: ChEMBL document CHEMBL4715781, “Exploration of bivalent ligands targeting putative mu opioid receptor and chemokine receptor CCR5 dimerization” (Bioorg Med Chem, 2016)
Calls of active or inactive are those of the source. The rule behind the calls is not given here.

Tests used:
[1] = target: T1, C-C chemokine receptor type 5 (Homo sapiens, UniProt P51681); experiment: Antagonist activity at CCR5 receptor in human MOLT4 cells transfected with Gqi5 assessed as inhibition of RANTES-induced calcium mobilization incubated for 15 mins prior to RANTES addition and measured for 120 secs by Fluo-4AM dye based fluorescence analysis; assay type: functional, cell-based, MOLT-4
Method in brief: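 CCR5-MOLT-4 cells transfected with Gqi5, assayed 48 h later at 25,000 cells/well. Fluo-4 AM/probenecid loading for 45 min, then ligands for 15 min. IC50 from non-linear regression of peak heights. Three repeats.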
Target sequence in this assay (P51681 whole entry): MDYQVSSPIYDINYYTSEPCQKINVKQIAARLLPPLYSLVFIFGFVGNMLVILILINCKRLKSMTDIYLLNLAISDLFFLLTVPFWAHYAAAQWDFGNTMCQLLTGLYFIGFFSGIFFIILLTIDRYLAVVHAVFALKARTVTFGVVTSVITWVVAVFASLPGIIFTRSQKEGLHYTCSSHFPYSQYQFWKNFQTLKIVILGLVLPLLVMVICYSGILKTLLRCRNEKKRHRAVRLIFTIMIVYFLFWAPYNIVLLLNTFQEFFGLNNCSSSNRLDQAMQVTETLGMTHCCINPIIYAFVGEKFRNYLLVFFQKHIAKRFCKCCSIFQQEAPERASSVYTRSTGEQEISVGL

[2] = target: T1, C-C chemokine receptor type 5; experiment: Agonist activity at CCR5 receptor in human MOLT4 cells transfected with Gqi5 assessed as calcium mobilization incubated for 15 mins by Fluo-4AM dye based fluorescence analysis; assay type: functional, cell-based; conditions: MOLT-4
Method in brief: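 CCR5-MOLT-4 cells transfected with Gqi5, tested 48 h post-transfection at 25,000 cells/well in 50:1 HBSS:HEPES buffer. Fluo-4 AM with probenecid loaded for 45 min, then varying ligand concentrations added for 15 min. Fluorescence at 494/516 nm read for 120 s, with buffer alone added at 16 s in place of RANTES. Peak height taken as agonism read-out.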
Target sequence in this assay (P51681 whole entry, looked up): as the sequence (P51681 whole entry) above

[3] = system: Human immunodeficiency virus 1; experiment: Antiviral activity against HIV-1 BAL infected in human astrocytes assessed as reduction in p24 production at 10 to 1000 nM treated for 1 hr prior to viral infection and measured after 5 days by ELISA; assay type: functional, organism-based; conditions: Astrocyte, dose 10-1000 nM, time 5.0 day
Method in brief: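 Primary human astrocytes plated at 1 × 10^5 cells/mL and stimulated 48 h with IL-2 (100 ng/mL) and PHA (5 µg/mL). Polybrene for 30 min, then compound at 10, 100, 1000 nM for 1 h before infection with HIV-1 BaL (p24 1000 pg/mL). p24 ELISA on supernatants and lysates at day 5.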

Mu-type opioid receptor [4] = target: Mu-type opioid receptor (Homo sapiens, UniProt P35372); experiment: Antagonist activity at human MOR transfected in CHO cells co-transfected with Gqi5 assessed as inhibition of DAMGO-induced calcium mobilization incubated for 15 mins prior to DAMGO addition and measured for 90 secs by Fluo-4AM dye based fluorescence analysis; assay type: functional, cell-based
Sequence of Mu-type opioid receptor (Homo sapiens, UniProt P35372) (P35372 whole entry): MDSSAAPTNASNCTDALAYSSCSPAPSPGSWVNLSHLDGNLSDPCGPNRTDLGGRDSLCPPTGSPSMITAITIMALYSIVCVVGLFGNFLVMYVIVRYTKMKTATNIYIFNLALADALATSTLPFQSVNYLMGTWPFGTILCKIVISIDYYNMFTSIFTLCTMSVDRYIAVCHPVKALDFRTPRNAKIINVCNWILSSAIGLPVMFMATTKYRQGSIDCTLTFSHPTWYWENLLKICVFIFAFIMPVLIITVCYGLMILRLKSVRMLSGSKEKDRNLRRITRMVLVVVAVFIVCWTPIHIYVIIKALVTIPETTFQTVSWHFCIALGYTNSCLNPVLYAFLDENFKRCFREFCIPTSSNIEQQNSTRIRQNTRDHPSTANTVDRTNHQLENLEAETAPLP
Method in brief: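 Gqi5-transfected hMOR-CHO cells plated at 20,000/well and used 48 h after transfection. Loaded 30 min with Fluo-4 AM/probenecid in HBSS:HEPES, then ligands added for 15 min. IC50 from non-linear regression of peak heights. Three repeats.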

Mu-type opioid receptor [5] = target: Mu-type opioid receptor (Mus musculus, UniProt P42866); experiment: Displacement of [3H]NLX from mouse MOR expressed in CHO cell membrane incubated for 90 mins by liquid scintillation spectrophotometry; assay type: cell membranes
Sequence of Mu-type opioid receptor (Mus musculus, UniProt P42866) (P42866 whole entry): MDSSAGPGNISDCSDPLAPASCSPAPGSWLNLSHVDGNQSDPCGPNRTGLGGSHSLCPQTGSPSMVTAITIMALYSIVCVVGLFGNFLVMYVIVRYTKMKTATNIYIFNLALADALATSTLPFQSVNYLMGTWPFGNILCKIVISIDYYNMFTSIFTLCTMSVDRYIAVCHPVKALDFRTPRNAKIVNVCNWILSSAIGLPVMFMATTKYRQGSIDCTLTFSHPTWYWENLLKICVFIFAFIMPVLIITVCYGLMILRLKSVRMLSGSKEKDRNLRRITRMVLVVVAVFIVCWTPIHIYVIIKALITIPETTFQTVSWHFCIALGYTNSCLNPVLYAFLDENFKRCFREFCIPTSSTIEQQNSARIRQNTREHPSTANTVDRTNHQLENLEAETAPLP
Method in brief: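 mMOR-CHO membranes incubated 90 min at 30 °C with 2 nM [3H]naloxone and varying unlabeled ligand. Bound ligand collected by rapid GF-B filtration with 3 ice-cold Tris washes and counted by scintillation (45% efficiency). Competitor IC50 used to derive Ki. At least three independent experiments.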

[6] = system: Human immunodeficiency virus 1; experiment: Antiviral activity against HIV-1 BAL infected in human PBMC assessed as reduction in p24 production at 1 uM treated for 1 hr prior to viral infection and measured after 5 days by ELISA; assay type: functional, organism-based; conditions: time 5.0 day
Method in brief: (§1)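 Ficoll-isolated human PBMCs plated at 1 × 10^5 cells/mL and stimulated 48 h with IL-2 (100 ng/mL) and PHA (5 µg/mL). Then polybrene (2 µg/mL) for 30 min, compound at 10, 100 or 1000 nM for 1 h, and infection with R5-tropic HIV-1 BaL (p24 1000 pg/mL). Supernatant and RIPA lysate p24 measured by ELISA at day 5. Dunnett's test against infection alone.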

[7] = system: Human immunodeficiency virus 1; experiment: Antiviral activity against HIV-1 BAL infected in human macrophages assessed as reduction in p24 production at 1 uM treated for 1 hr prior to viral infection and measured after 5 days by ELISA; assay type: functional, organism-based; conditions: Macrophage, time 5.0 day
Method in brief: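 Macrophages derived from PBMCs with M-CSF (100 ng/mL) for 6 days, plated at 1 × 10^5 cells/mL and stimulated 48 h with IL-2/PHA. Polybrene for 30 min, compound (10–1000 nM) for 1 h before HIV-1 BaL (p24 1000 pg/mL). p24 in supernatant and lysate measured by ELISA 5 days post-infection. ANOVA with Dunnett's test.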

[8] = system: Human immunodeficiency virus 1; experiment: Antiviral activity against HIV-1 BAL infected in human macrophages assessed as reduction in p24 production at 500 nM treated for 1 hr prior to viral infection and measured after 5 days by ELISA; assay type: functional, organism-based; conditions: Macrophage, time 5.0 day
Method in brief: (§2)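 PBMCs were Ficoll-isolated from leukopak blood and grown in RPMI-1640 with 10% FBS; macrophages came from PBMCs given M-CSF 100 ng/mL for 6 days. Cells at 1 × 10^5/mL were stimulated with IL-2 (100 ng/mL) and PHA (5 µg/mL) for 48 h, then polybrene (2 µg/mL) for 30 min. Compound was added 1 h before R5 HIV-1 BaL (p24 1000 pg/mL). Supernatant and RIPA-lysate p24 were measured by ELISA at day 5.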

[9] = system: Human immunodeficiency virus 1; experiment: Antiviral activity against HIV-1 BAL infected in human PBMC assessed as reduction in p24 production at 500 nM treated for 1 hr prior to viral infection and measured after 5 days by ELISA; assay type: functional, organism-based; conditions: time 5.0 day; method in brief: as §2
[10] = system: Human immunodeficiency virus 1; experiment: Antiviral activity against HIV-1 SF162 infected in human astrocytes assessed as reduction in viral invasion by measuring decrease in Tat protein expression at 100 nM treated prior to viral infection and measured after 18 hrs by luciferase based assay; assay type: functional, organism-based; conditions: Astrocyte
Method in brief: (§3)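 Primary human astrocytes in 24-well plates transfected with pBlue3'LTR-luc. […] Uninfected cells served as negative control. After about 18–20 h, cells were PBS-rinsed and lysed, and Tat-driven luciferase was measured.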

[11] = system: Human immunodeficiency virus 1; experiment: Antiviral activity against HIV-1 SF162 infected in human astrocytes assessed as reduction in viral invasion by measuring decrease in Tat protein expression at 100 nM co-treated with morphine prior to viral infection and measured after 18 hrs by luciferase based assay; assay type: functional, organism-based; conditions: Astrocyte; method in brief: as §3
CHO [12] = experiment: Antagonist activity at CCR5 receptor in CHO cells co-expressing hMOR, CD4 and luciferase reporter assessed as inhibition of CD4-gp120 complex interaction with receptor dimer by measuring inhibition of cell-cell fusion process at 100 nM measured after co-incubation of CHO cells with HEK293 cells …; assay type: cell-based; conditions: Cricetulus griseus, filed as antagonist, time 18.0 hrs
CHO [13] = experiment: as above; assay type: cell-based; conditions: Cricetulus griseus, filed as antagonist, time 18.0 hrs; remark: listed apart in the source
[14] = target: C-C chemokine receptor type 5 (Macaca mulatta, UniProt P61813); experiment: Displacement of [125I]MIP-1alpha from CCR5 receptor in rhesus monkey membrane incubated for 120 mins by liquid scintillation counting analysis; assay type: cell membranes, Cell membrane
[15] = system: Human immunodeficiency virus 1; experiment: Antiviral activity against HIV-1 BAL infected in human PBMC assessed as reduction in p24 production at 10 to 1000 nM treated for 1 hr prior to viral infection and measured after 5 days by ELISA; assay type: functional, organism-based; conditions: dose 10-1000 nM, time 5.0 day; method in brief: as §1
CHO [16] = experiment: Binding affinity to CCR5-hMOR heterodimer in CHO cells co-expressing CD4 and luciferase reporter assessed as inhibition of CD4-gp120 complex interaction with receptor dimer by measuring inhibition of cell-cell fusion process at 3000 nM measured after co-incubation of CHO cells with HEK293 cells …; assay type: cell-based; conditions: time 18.0 hrs
[17] = system: Human immunodeficiency virus 1; experiment: Antiviral activity against HIV-1 SF162 infected in human astrocytes assessed as reduction in viral invasion by measuring decrease in Tat protein expression at 100 nM treated prior to viral infection and measured after 18 hrs by luciferase based assay relative to maraviroc; assay type: functional, Astrocyte
Method in brief: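 Primary human astrocytes in 24-well plates were transfected with the LTR-luciferase reporter pBlue3'LTR-luc. […] Uninfected cells served as negative control. After about 18–20 h, cells were PBS-rinsed and lysed, and luciferase activity was read as Tat expression.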

[18] = system: Human immunodeficiency virus 1; experiment: Antiviral activity against HIV-1 SF162 infected in human astrocytes assessed as reduction in viral invasion by measuring decrease in Tat protein expression at 100 nM treated prior to viral infection and measured after 18 hrs by luciferase based assay relative to maraviroc in presence of morphine; assay type: functional, Astrocyte
Method in brief: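 Primary human astrocytes carried the transfected pBlue3'LTR-luc reporter. […] Uninfected cells served as negative control. Lysates were taken about 18–20 h later after PBS rinses, and Tat expression was quantified by luciferase luminescence.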

CHO [19] = experiment: Binding affinity to CCR5-hMOR heterodimer in CHO cells co-expressing CD4 and luciferase reporter assessed as inhibition of CD4-gp120 complex interaction with receptor dimer by measuring inhibition of cell-cell fusion process at 3000 nM measured after co-incubation of CHO cells with HEK293 cells …; assay type: cell-based; conditions: time 18.0 hrs; remark: listed apart in the source

Compound | IC50 [1] [nM] | Activity [2] | IC50 (Mu-type opioid receptor [4]) [nM] | Ki (Mu-type opioid receptor [5]) [nM] | other results
CNC(=O)COCC(=O)NCCCCCNC(=O)COCC(=O)Nc1ccc([C@H](CCN2[C@@H]3CC[C@H]2C[C@@H](n2c(C)nnc2C(C)C)C3)NC(=O)C2CCC(F)(F)CC2)cc1 | 948 | inactive |  |  | 
CNC(=O)COCC(=O)NCCCCCCCCCNC(=O)COCC(=O)Nc1ccc([C@H](CCN2[C@@H]3CC[C@H]2C[C@@H](n2c(C)nnc2C(C)C)C3)NC(=O)C2CCC(F)(F)CC2)cc1 | 392 | inactive |  |  | 
Cc1nnc(C(C)C)n1[C@H]1C[C@H]2CC[C@@H](C1)N2CC[C@H](NC(=O)C1CCC(F)(F)CC1)c1ccc(NC(=O)COCC(=O)NCCCCCCCCCNC(=O)COCC(=O)N[C@@H]2CC[C@@]3(O)[C@H]4Cc5ccc(O)c6c5[C@@]3(CCN4CC3CC3)[C@H]2O6)cc1 | 543 | inactive | 21.9 | 6.49 | Activity [3]: Active; Activity [6]: Active; Activity [7]: Active
CNC(=O)COCC(=O)NCCCCCCCNC(=O)COCC(=O)N[C@@H]1CC[C@@]2(O)[C@H]3Cc4ccc(O)c5c4[C@@]2(CCN3CC2CC2)[C@H]1O5 |  |  |  | 9.2 | 
CNC(=O)COCC(=O)NCCCCCNC(=O)COCC(=O)N[C@@H]1CC[C@@]2(O)[C@H]3Cc4ccc(O)c5c4[C@@]2(CCN3CC2CC2)[C@H]1O5 |  |  | 92.1 | 0.78 | 
Cc1nnc(C(C)C)n1[C@H]1C[C@H]2CC[C@@H](C1)N2CC[C@H](NC(=O)C1CCC(F)(F)CC1)c1ccccc1 |  |  |  |  | Activity [8]: Active; Activity [9]: Active; Activity [10]: Active; Activity [11]: inactive; Activity (CHO [12]): Active; Activity (CHO [13]): Active
CNC(=O)COCC(=O)NCCCCCCCCCNC(=O)COCC(=O)N[C@@H]1CC[C@@]2(O)[C@H]3Cc4ccc(O)c5c4[C@@]2(CCN3CC2CC2)[C@H]1O5 |  |  | 41.4 | 1.11 | 
CNC(=O)COCC(=O)NCCCCCCCNC(=O)COCC(=O)Nc1ccc([C@H](CCN2[C@@H]3CC[C@H]2C[C@@H](n2c(C)nnc2C(C)C)C3)NC(=O)C2CCC(F)(F)CC2)cc1 | 622 | inactive |  |  | Ki [14]: 151 nM
Cc1nnc(C(C)C)n1[C@H]1C[C@H]2CC[C@@H](C1)N2CC[C@H](NC(=O)C1CCC(F)(F)CC1)c1ccc(NC(=O)COCC(=O)NCCCCCNC(=O)COCC(=O)N[C@@H]2CC[C@@]3(O)[C@H]4Cc5ccc(O)c6c5[C@@]3(CCN4CC3CC3)[C@H]2O6)cc1 | 2410 | inactive | 21.8 | 3.8 | Activity [3]: Active; Activity [15]: inactive; Activity [7]: inactive
Cc1nnc(C(C)C)n1[C@H]1C[C@H]2CC[C@@H](C1)N2CC[C@H](NC(=O)C1CCC(F)(F)CC1)c1ccc(NC(=O)COCC(=O)NCCCCCCCNC(=O)COCC(=O)N[C@@H]2CC[C@@]3(O)[C@H]4Cc5ccc(O)c6c5[C@@]3(CCN4CC3CC3)[C@H]2O6)cc1 | 126 | inactive | 40 | 3.24 | Activity [3]: Active; Ki [14]: 239 nM; Activity [10]: Active; Activity (CHO [16]): Active; Activity [15]: Active; Activity [7]: Active; Activity [11]: Active; fold change (FC) [17]: 3.3; fold change (FC) [18]: 7; Activity (CHO [19]): Active
Cc1nnc(C(C)C)n1[C@H]1C[C@H]2CC[C@@H](C1)N2CC[C@H](NC(=O)C1CCC(F)(F)CC1)c1cccc(NC(=O)COCC(=O)NCCCCCCCNC(=O)COCC(=O)N[C@@H]2CC[C@@]3(O)[C@H]4Cc5ccc(O)c6c5[C@@]3(CCN4CC3CC3)[C@H]2O6)c1 | 1340 | inactive | 17.1 | 10 | 
CNC(=O)COCC(=O)NCCCCCCCNC(=O)COCC(=O)Nc1cccc([C@H](CCN2[C@@H]3CC[C@H]2C[C@@H](n2c(C)nnc2C(C)C)C3)NC(=O)C2CCC(F)(F)CC2)c1 | 129 | inactive |  |  | 
